Assay results: ChEMBL document CHEMBL1649290, “Correlation of in vitro activity, serum levels, and in vivo efficacy of posaconazole against Rhizopus microsporus in a murine disseminated infection” (Antimicrob Agents Chemother, 2009)
In brackets after ≈: the same amount, converted by molar mass. Activity calls are given as the source filed them. No cut-off for these calls is given here.

What was measured:
[1] = Antifungal activity against Rhizopus microsporus IHEM 13267 by broth microdilution method; type: functional
In short: (§1)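 Clinical isolates kept at −80°C and subcultured on potato dextrose agar at 35°C before testing. MICs were determined by broth microdilution following the CLSI reference guidelines for filamentous fungi (molds), as part of a 15-strain panel tested against seven antifungal agents.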

[2] = Antifungal activity against Rhizopus microsporus UTHSC 03-1802 by broth microdilution method; type: functional; in short: as §1
[3] = test system: Rhizopus microsporus; assay: Antifungal activity against Rhizopus microsporus UTHSC 01-983 infected in OF1 mouse assessed as reduction in fungal load in brain at 20 mg/kg, QD for 5 days; type: functional, organism-based; design: dose 20 mg/kg
[4] = Antifungal activity against Rhizopus microsporus UTHSC 07-371 by broth microdilution method; type: functional; in short: as §1
[5] = Antifungal activity against Rhizopus microsporus IHEM 9503 by broth microdilution method; type: functional; in short: as §1
[6] = test system: Rhizopus microsporus; assay: Antifungal activity against Rhizopus microsporus IHEM 4770 infected in OF1 mouse assessed as reduction in fungal load in brain at 20 mg/kg, QD for 5 days; type: functional, organism-based; design: dose 20 mg/kg
[7] = Drug level in serum of OF1 mouse infected with Rhizopus microsporus UTHSC 01-983 at 20 mg/kg, po BID for 5 days measured after 24 hrs post last dose; type: ADME, organism-based; design: dose 20 mg/kg, route oral; details: read-out: Drug uptake
In short: (§2)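 Immunosuppressed OF1 mice were infected i.v. (5 per group) and dosed orally at 40 mg/kg once daily or 20 mg/kg twice daily for 5 days. Sera were taken 3 h and 24 h after the last dose. Drug was measured by agar bioassay with Candida parapsilosis ATCC 22019 in yeast nitrogen broth, against standards of 0.125–10 μg/ml. Samples were run in duplicate, and the mean of four zone readings was read from the standard curve.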

[8] = Drug level in serum of OF1 mouse infected with Rhizopus microsporus FMR 3542 at 20 mg/kg, po BID for 5 days measured after 3 hrs post last dose; type: ADME, organism-based; design: dose 20 mg/kg, route oral; details: read-out: Drug uptake; in short: as §2
[9] = Drug level in serum of OF1 mouse infected with Rhizopus microsporus FMR 3542 at 40 mg/kg, po QD measured after 24 hrs post last dose; type: ADME, organism-based; design: dose 40 mg/kg, route oral; details: read-out: Drug uptake; in short: as §2
[10] = Antifungal activity against Rhizopus microsporus IHEM 18821 by broth microdilution method; type: functional; in short: as §1
[11] = Antifungal activity against Rhizopus microsporus UTHSC R-3466 by broth microdilution method; type: functional
In short: (§3)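 CLSI broth microdilution reference method for molds, run on clinical R. microsporus isolates. Isolates were stored at −80°C and subcultured on potato dextrose agar at 35°C before testing. Breakpoints: intermediate 2 μg/ml, resistant ≥4 μg/ml.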

[12] = Antifungal activity against Rhizopus microsporus UTHSC 04-3294 by broth microdilution method; type: functional; in short: as §1
[13] = Antifungal activity against Rhizopus microsporus UTHSC 01-983 by broth microdilution method; type: functional; in short: as §3
[14] = Antifungal activity against Rhizopus microsporus CBS 102277 by broth microdilution method; type: functional; in short: as §3
[15] = Drug level in serum of OF1 mouse infected with Rhizopus microsporus UTHSC 01-983 at 40 mg/kg, po QD for 5 days measured after 24 hrs post last dose; type: ADME, organism-based; design: dose 40 mg/kg, route oral; details: read-out: Drug uptake; in short: as §2
[16] = Drug level in serum of OF1 mouse infected with Rhizopus microsporus UTHSC 01-983 at 20 mg/kg, po BID for 5 days measured after 3 hrs post last dose; type: ADME, organism-based; design: dose 20 mg/kg, route oral; details: read-out: Drug uptake; in short: as §2
[17] = test system: Rhizopus microsporus; assay: Antifungal activity against Rhizopus microsporus IHEM 4770 infected in OF1 mouse assessed as reduction in fungal load in brain at 40 mg/kg, QD for 5 days; type: functional, organism-based; design: dose 40 mg/kg
In short: (§4)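 Male OF1 mice (30 g) were immunosuppressed 1 day before infection with cyclophosphamide 200 mg/kg i.p. plus 5-fluorouracil 150 mg/kg i.v., then given 2 × 10^3 CFU i.v. (IHEM 4770: 1 × 10^4 CFU). Oral dosing was 40 mg/kg once daily or 20 mg/kg twice daily, starting 24 h post-challenge; ceftazidime s.c. was given on days 1–7. […], 10 mice per group were killed, and brain and kidney homogenates were plated on PDA (18–24 h, 35°C) for CFU.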

[18] = Antifungal activity against Rhizopus microsporus IHEM 10123 by broth microdilution method; type: functional; in short: as §1
[19] = Antifungal activity against Rhizopus microsporus IHEM 15210 by broth microdilution method; type: functional; in short: as §1
[20] = test system: Rhizopus microsporus; assay: Antifungal activity against Rhizopus microsporus UTHSC R-3466 infected in OF1 mouse assessed as reduction in fungal load in kidney at 20 mg/kg, QD for 5 days; type: functional, organism-based; design: dose 20 mg/kg
[21] = Drug level in serum of OF1 mouse infected with Rhizopus microsporus FMR 3542 at 20 mg/kg, po BID for 5 days measured after 24 hrs post last dose; type: ADME, organism-based; design: dose 20 mg/kg, route oral; details: read-out: Drug uptake; in short: as §2
[22] = test system: Rhizopus microsporus; assay: Antifungal activity against Rhizopus microsporus FMR 3542 infected in OF1 mouse assessed as reduction in fungal load in brain at 40 mg/kg, QD for 5 days; type: functional, organism-based; design: dose 40 mg/kg; in short: as §4
[23] = Drug level in serum of OF1 mouse infected with Rhizopus microsporus UTHSC 01-983 at 40 mg/kg, po QD for 5 days measured after 3 hrs post last dose; type: ADME, organism-based; design: dose 40 mg/kg, route oral; details: read-out: Drug uptake; in short: as §2
[24] = Antifungal activity against Rhizopus microsporus IHEM 13311 by broth microdilution method; type: functional; in short: as §1
[25] = Drug level in serum of OF1 mouse infected with Rhizopus microsporus FMR 3542 at 40 mg/kg, po QD measured after 3 hrs post last dose; type: ADME, organism-based; design: dose 40 mg/kg, route oral; details: read-out: Drug uptake; in short: as §2
[26] = Antifungal activity against Rhizopus microsporus FMR 3542 by broth microdilution method; type: functional; in short: as §3
[27] = Antifungal activity against Rhizopus microsporus IHEM 4770 by broth microdilution method; type: functional; in short: as §1
[28] = Antifungal activity against Rhizopus microsporus IHEM 5234 by broth microdilution method; type: functional; in short: as §3

SMILES	MIC [1] [µg/mL]	MIC [2] [µg/mL]	MIC [4] [µg/mL]	MIC [5] [µg/mL]	MIC [10] [µg/mL]	MIC [11] [µg/mL]	MIC [12] [µg/mL]	MIC [13] [µg/mL]	MIC [14] [µg/mL]	MIC [18] [µg/mL]	MIC [19] [µg/mL]	MIC [24] [µg/mL]	MIC [26] [µg/mL]	MIC [27] [µg/mL]	MIC [28] [µg/mL]	further results
CC[C@@H]([C@H](C)O)n1ncn(-c2ccc(N3CCN(c4ccc(OC[C@@H]5CO[C@@](Cn6cncn6)(c6ccc(F)cc6F)C5)cc4)CC3)cc2)c1=O [POSACONAZOLE]	0.5 (≈ 0.713 µM)	0.25 (≈ 0.357 µM)	0.25 (≈ 0.357 µM)	0.5 (≈ 0.713 µM)	1 (≈ 1.43 µM)	0.25 (≈ 0.357 µM)	0.25 (≈ 0.357 µM)	0.25 (≈ 0.357 µM)	0.5 (≈ 0.713 µM)	1 (≈ 1.43 µM)	0.5 (≈ 0.713 µM)	0.5 (≈ 0.713 µM)	2 (≈ 2.85 µM)	2 (≈ 2.85 µM)	0.25 (≈ 0.357 µM)	Activity [3]: Active; Activity [6]: Active; concentration at 24 h [7]: 2040 ng/mL; concentration at 3 h [8]: 8040 ng/mL; concentration at 24 h [9]: 950 ng/mL; concentration at 24 h [15]: 1050 ng/mL; concentration at 3 h [16]: 7600 ng/mL; Activity [17]: Active; Activity [20]: Active; concentration at 24 h [21]: 2150 ng/mL; Activity [22]: Active; concentration at 3 h [23]: 5960 ng/mL; concentration at 3 h [25]: 5310 ng/mL
CCC(C)n1ncn(-c2ccc(N3CCN(c4ccc(OCC5COC(Cn6cncn6)(c6ccc(Cl)cc6Cl)O5)cc4)CC3)cc2)c1=O (stereo not drawn)	1 (≈ 1.42 µM)	1 (≈ 1.42 µM)	1 (≈ 1.42 µM)	4 (≈ 5.67 µM)	2 (≈ 2.83 µM)	1 (≈ 1.42 µM)	1 (≈ 1.42 µM)	1 (≈ 1.42 µM)	1 (≈ 1.42 µM)	2 (≈ 2.83 µM)	1 (≈ 1.42 µM)	1 (≈ 1.42 µM)	1 (≈ 1.42 µM)	2 (≈ 2.83 µM)	1 (≈ 1.42 µM)	
C[C@@H]1[C@H](O)[C@@H](C)/C=C/C=C/C=C/C=C/C=C/C=C/C=C/[C@H](O[C@@H]2O[C@H](C)[C@@H](O)[C@H](N)[C@@H]2O)C[C@@H]2O[C@](O)(C[C@@H](O)C[C@@H](O)[C@H](O)CC[C@@H](O)C[C@@H](O)CC(=O)O[C@H]1C)C[C@H](O)[C@H]2C(=O)O	0.5 (≈ 0.541 µM)	1 (≈ 1.08 µM)	1 (≈ 1.08 µM)	0.5 (≈ 0.541 µM)	0.5 (≈ 0.541 µM)	0.5 (≈ 0.541 µM)	1 (≈ 1.08 µM)	0.5 (≈ 0.541 µM)	0.5 (≈ 0.541 µM)	0.5 (≈ 0.541 µM)	0.5 (≈ 0.541 µM)	0.5 (≈ 0.541 µM)	0.5 (≈ 0.541 µM)	0.5 (≈ 0.541 µM)	0.5 (≈ 0.541 µM)	
C[C@@H](c1ncncc1F)[C@](O)(Cn1cncn1)c1ccc(F)cc1F						4 (≈ 11.5 µM)		4 (≈ 11.5 µM)	4 (≈ 11.5 µM)				4 (≈ 11.5 µM)		4 (≈ 11.5 µM)	
